Source: ChEMBL document CHEMBL4020839, “Class I HDAC Inhibitors Display Different Antitumor Mechanism in Leukemia and Prostatic Cancer Cells Depending on Their p53 Status” (J Med Chem, 2018)
Active and inactive are the calls of the source. The calls are words filed in the database; no cut-off is given here.

Key:
Histone deacetylase 9 = Histone deacetylase 9 (Homo sapiens, UniProt Q9UKV0); test: Inhibition of recombinant human C-terminal His-tagged HDAC9 (604 to 1066 residues) expressed in baculovirus expression system using Boc-Lys(trifluoroacetyl)-AMC as substrate preincubated for 1 hr followed by substrate addition measured after 2 hrs by fluorescence assay
Outline: (§1)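 Recombinant HDAC incubated with serial compound dilutions at 30 °C for 1 h. Reaction run 2 h at 30 °C, stopped with developer containing trypsin and TSA. Fluorescence read after 30 min at 360/460 nm. Inhibition relative to control wells; IC50 from variable-slope fit.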

Histone deacetylase 1 [1] = molecular target: T1, Histone deacetylase 1 (Homo sapiens, UniProt Q13547); settings: 0.25 to 2 uM
Histone deacetylase 1 [2] = molecular target: T1, Histone deacetylase 1; test: Inhibition of full length recombinant human C-terminal FLAG/His-tagged HDAC1 expressed in baculovirus expression system using Boc-Lys(acetyl)-AMC as substrate preincubated for 1 hr followed by substrate addition measured after 2 hrs by fluorescence assay; outline: as §1
MV4-11 [3] = test: Induction of p53 degradation in human MV4-11 cells up to 500 nM after 6 hrs in presence of proteasome inhibitor bortezomib by Western blot analysis; type: functional, cell-based
Histone deacetylase 4 = Histone deacetylase 4 (Homo sapiens, UniProt P56524); test: Inhibition of recombinant human N-terminal GST-tagged/C-terminal His-tagged HDAC4 (627 to 1084 residues) expressed in baculovirus expression system using Boc-Lys(trifluoroacetyl)-AMC as substrate preincubated for 1 hr followed by substrate addition measured after 2 hrs by fluorescence assay; outline: as §1
[4] = molecular target: T2, Protein deacetylase HDAC6 (Homo sapiens) (UniProt Q9UBN7); test: Inhibition of HDAC6 in human PC3 cells assessed as increase in acetylated tubulin level at 1 to 2 uM after 24 hrs by Western blot method; type: cell-based
T2 sequence (whole entry): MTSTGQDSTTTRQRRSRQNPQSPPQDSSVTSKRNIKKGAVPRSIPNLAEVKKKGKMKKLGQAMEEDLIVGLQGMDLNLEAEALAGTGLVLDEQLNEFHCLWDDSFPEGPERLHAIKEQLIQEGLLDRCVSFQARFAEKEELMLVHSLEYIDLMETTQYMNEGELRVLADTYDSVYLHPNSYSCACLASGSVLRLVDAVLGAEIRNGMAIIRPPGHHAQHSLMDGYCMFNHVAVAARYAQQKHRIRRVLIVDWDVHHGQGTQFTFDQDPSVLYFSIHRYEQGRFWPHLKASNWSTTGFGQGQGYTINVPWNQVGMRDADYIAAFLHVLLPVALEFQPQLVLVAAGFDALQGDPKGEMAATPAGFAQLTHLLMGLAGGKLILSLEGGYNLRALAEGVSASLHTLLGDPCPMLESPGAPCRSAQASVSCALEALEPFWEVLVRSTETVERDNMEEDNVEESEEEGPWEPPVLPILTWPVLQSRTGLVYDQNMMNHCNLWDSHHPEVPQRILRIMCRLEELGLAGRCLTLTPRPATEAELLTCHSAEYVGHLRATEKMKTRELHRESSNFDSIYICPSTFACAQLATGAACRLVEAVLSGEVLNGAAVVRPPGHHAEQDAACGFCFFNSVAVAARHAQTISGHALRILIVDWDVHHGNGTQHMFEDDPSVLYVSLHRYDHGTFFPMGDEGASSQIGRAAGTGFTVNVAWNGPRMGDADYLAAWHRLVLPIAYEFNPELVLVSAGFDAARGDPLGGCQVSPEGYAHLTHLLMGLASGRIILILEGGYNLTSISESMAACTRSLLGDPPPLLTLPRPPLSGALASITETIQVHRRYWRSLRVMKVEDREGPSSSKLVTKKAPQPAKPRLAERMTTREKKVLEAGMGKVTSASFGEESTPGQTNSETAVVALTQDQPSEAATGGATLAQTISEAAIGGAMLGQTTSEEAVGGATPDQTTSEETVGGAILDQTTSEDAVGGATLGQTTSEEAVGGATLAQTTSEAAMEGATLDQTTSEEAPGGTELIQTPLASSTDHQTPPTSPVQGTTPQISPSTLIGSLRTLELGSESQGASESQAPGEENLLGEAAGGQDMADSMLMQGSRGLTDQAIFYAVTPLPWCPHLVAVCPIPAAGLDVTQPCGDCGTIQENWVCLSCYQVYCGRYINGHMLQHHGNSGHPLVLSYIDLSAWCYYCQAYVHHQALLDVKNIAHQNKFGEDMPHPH
Outline: (§2)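 MV4-11 (1,500,000/well) or PC-3 (300,000/well) grown 12 h, then treated 24 h at 1 and 2 μM, with 5 μM SAHA as reference. RIPA lysis, sonication and centrifugation, BCA normalization. NuPAGE 4–12% Bis-Tris gel in MES, transfer, primary antibodies 1/1000 overnight at 4 °C. Actin as loading control.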

PC-3 = test: Downregulation of HDAC1 protein expression in human PC3 cells at 1 to 2 uM after 24 hrs by Western blot method; type: functional, cell-based; outline: as §2
[5] = molecular target: Histone deacetylase 3 (Homo sapiens) (UniProt O15379); settings: 0.25 to 2 uM
[6] = molecular target: Histone deacetylase 3/Nuclear receptor corepressor 2 (HDAC3/NCoR2) (Homo sapiens, UniProt O15379); test: Inhibition of full length recombinant human C-terminal His-tagged HDAC3/N-terminal GST-tagged NCOR2 co-expressed in baculovirus expression system using Boc-Lys(acetyl)-AMC as substrate preincubated for 1 hr followed by substrate addition measured after 2 hrs by fluorescence assay; outline: as §1
[7] = molecular target: T3, Protein deacetylase HDAC6 (Homo sapiens, UniProt Q9UBN7); test: Inhibition of HDAC6 (unknown origin) using Boc-Lys(acetyl)-AMC as substrate preincubated for 1 hr followed by substrate addition measured after 2 hrs by fluorescence assay; outline: as §1
T3 sequence (Q9UBN7 whole entry): T2 sequence (whole entry)

MV4-11 [8] = test: Induction of apoptosis in human MV4-11 cells assessed as increase in cleaved PARP level at 1 to 2 uM after 24 hrs by Western blot method; type: functional, cell-based; outline: as §2
MV4-11 [9] = test: Antiproliferative activity against human MV4-11 cells assessed as cell death at 10 uM after 48 hrs by CellTiter-Blue assay; type: functional, cell-based
Outline: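 MV4-11 and PC-3 cells treated with 10 or 2 μM (or 0 μM) and sampled at 24 and 48 h. Viable cells measured by CellTiter-Blue resorufin fluorescence, read as in the EC50 assay, which is proportional to viable cell number. Representative of n = 2 experiments.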

MV4-11 [10] = test: Induction of apoptosis in human MV4-11 cells assessed as increase in cleaved caspase-3 level at 1 to 2 uM after 24 hrs by Western blot method; type: functional, cell-based; outline: as §2
[11] = molecular target: Matrix metalloproteinase 2/9 (Homo sapiens) (UniProt P08253+P14780); test: Inhibition of human MMP2/C-terminal hemopexin domain truncated MMP9 up to 50 uM preincubated for 10 to 15 mins followed by substrate addition measured after 2 hrs by fluorescence assay; type: protein assay
Outline: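 Gelatinase kit assay: compound (100 μM stock), MMP inhibitor (40 μM stock) or activation buffer combined with MMP-2/MMP-9 in activation buffer. After 10–15 min, substrate added and incubated at 37 °C for 2 h. Fluorescence read at 320/405 nm.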

T1 sequence (Q13547 whole entry): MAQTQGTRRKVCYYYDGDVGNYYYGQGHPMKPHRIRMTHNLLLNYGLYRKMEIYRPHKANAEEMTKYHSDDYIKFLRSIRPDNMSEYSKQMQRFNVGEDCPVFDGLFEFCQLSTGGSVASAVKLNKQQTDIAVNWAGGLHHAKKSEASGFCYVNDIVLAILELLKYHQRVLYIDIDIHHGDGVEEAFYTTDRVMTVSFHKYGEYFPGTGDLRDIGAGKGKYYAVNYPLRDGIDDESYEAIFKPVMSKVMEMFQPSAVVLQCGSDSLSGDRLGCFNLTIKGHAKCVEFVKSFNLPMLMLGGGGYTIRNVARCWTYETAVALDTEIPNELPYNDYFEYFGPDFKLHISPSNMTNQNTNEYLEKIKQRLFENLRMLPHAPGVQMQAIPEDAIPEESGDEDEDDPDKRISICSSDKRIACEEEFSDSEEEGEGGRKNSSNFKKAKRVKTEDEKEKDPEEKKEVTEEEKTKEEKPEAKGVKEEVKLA
Chain of Histone deacetylase 4 (P56524 whole entry, the tested form may be a part): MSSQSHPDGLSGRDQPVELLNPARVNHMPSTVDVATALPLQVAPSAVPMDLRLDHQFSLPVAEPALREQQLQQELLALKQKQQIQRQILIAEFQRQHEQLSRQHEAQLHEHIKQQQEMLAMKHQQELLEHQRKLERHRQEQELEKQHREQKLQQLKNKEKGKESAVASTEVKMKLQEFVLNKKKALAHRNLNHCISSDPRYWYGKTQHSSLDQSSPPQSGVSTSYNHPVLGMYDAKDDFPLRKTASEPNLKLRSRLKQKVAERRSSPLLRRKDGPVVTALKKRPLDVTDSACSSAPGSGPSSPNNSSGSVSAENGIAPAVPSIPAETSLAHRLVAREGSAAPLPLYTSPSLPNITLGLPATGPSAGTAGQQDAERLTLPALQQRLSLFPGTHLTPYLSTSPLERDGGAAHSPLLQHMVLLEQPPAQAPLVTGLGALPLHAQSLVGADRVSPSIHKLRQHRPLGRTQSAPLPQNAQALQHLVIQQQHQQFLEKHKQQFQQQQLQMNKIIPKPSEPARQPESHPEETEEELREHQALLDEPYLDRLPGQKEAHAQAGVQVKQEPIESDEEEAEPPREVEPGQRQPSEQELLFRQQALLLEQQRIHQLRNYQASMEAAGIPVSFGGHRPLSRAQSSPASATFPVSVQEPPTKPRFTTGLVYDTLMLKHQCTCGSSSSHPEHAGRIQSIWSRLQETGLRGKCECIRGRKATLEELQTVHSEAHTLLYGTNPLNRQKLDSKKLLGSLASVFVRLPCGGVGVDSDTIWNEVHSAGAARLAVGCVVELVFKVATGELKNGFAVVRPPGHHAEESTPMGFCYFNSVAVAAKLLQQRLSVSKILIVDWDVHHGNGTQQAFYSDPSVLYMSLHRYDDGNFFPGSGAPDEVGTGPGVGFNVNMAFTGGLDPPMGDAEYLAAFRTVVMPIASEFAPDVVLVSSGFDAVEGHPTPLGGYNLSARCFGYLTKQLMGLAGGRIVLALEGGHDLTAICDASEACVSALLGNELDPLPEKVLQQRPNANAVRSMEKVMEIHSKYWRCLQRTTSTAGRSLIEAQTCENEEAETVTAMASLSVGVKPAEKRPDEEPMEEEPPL
Chain of Histone deacetylase 3 (Homo sapiens) (O15379 whole entry): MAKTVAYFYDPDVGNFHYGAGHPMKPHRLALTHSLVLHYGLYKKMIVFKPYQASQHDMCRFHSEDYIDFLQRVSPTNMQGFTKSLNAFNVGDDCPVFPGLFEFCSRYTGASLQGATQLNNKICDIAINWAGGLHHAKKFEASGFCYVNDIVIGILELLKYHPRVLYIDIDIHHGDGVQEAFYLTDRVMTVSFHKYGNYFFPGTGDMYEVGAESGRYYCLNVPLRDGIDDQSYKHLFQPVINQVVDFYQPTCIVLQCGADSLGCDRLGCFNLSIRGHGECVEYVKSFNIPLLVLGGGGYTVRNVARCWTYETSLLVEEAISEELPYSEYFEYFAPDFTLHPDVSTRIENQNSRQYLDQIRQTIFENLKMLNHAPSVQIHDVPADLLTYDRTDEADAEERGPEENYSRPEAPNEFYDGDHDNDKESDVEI
Chain of Histone deacetylase 3/Nuclear receptor corepressor 2 (HDAC3/NCoR2) (O15379 whole entry): as above
Chain of Histone deacetylase 3/Nuclear receptor corepressor 2 (HDAC3/NCoR2) (Q9Y618 whole entry, further chain): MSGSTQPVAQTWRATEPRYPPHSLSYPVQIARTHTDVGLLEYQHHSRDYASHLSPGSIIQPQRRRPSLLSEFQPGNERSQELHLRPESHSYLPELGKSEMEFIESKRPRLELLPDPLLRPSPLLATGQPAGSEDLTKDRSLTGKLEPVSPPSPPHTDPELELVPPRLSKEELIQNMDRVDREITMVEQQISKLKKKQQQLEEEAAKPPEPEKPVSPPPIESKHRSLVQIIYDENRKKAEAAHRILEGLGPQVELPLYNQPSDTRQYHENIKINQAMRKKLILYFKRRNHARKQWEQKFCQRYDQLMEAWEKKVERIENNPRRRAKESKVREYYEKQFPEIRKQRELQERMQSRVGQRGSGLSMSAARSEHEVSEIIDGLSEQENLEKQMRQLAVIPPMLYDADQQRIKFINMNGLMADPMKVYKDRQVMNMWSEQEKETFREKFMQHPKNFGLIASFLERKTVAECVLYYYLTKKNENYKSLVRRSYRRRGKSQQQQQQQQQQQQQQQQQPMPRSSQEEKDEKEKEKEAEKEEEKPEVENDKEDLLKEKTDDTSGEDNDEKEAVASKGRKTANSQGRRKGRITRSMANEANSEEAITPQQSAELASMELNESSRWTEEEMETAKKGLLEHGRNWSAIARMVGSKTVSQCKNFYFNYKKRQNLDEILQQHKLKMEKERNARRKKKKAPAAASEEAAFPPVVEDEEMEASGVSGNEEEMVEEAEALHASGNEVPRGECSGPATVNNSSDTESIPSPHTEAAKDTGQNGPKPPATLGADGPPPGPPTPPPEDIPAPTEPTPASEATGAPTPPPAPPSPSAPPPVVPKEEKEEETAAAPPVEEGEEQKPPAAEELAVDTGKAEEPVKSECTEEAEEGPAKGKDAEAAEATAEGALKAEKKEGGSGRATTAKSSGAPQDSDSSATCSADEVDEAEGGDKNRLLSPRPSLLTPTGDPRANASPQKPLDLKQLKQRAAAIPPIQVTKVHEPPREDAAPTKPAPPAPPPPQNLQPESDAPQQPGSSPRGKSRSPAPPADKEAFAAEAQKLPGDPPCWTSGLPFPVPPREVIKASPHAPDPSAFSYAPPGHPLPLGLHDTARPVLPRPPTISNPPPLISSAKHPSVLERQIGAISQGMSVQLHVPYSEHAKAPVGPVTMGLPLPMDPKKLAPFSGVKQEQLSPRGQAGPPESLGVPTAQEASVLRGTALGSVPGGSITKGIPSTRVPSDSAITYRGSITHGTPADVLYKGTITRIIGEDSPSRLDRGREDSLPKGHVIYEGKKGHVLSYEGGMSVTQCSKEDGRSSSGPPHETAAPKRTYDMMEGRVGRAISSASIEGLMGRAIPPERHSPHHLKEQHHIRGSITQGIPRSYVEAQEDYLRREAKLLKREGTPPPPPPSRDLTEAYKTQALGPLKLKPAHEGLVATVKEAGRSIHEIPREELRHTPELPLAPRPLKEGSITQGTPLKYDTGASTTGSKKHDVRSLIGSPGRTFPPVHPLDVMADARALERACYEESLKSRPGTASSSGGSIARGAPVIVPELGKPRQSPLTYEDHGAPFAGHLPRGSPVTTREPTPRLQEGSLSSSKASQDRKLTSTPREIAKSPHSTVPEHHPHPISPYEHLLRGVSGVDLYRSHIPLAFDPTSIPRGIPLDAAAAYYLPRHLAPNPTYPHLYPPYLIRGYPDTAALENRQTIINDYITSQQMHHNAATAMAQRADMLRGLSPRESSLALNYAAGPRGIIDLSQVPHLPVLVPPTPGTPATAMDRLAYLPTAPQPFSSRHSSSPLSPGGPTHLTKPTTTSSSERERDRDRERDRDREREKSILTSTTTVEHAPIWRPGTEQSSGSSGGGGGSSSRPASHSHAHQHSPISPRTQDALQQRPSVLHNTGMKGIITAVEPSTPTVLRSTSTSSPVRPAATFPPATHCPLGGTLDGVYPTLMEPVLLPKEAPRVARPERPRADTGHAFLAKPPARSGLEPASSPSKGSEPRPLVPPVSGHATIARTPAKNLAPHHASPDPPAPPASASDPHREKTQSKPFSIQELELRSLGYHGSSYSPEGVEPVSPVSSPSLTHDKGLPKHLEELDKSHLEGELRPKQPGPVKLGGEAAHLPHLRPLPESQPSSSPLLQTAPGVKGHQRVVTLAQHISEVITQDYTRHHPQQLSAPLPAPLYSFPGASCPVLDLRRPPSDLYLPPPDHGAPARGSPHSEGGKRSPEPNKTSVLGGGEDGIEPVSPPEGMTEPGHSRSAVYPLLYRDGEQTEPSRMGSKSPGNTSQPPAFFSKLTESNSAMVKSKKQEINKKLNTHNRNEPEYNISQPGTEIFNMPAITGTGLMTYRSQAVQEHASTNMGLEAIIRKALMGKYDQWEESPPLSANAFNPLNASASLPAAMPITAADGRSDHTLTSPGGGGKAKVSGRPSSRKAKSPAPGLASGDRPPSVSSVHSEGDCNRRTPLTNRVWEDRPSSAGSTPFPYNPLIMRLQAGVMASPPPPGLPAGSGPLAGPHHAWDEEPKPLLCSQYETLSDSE

CCCNNC(=O)c1ccc(NC(=O)[C@H](Cc2c[nH]c3ccccc23)NC(=O)c2ccc(OC)cc2)cc1
IC50 (Histone deacetylase 9): > 50 µM
inhibition (Histone deacetylase 1 [1]): Active
IC50 (Histone deacetylase 1 [2]): 0.00954 µM
Activity (MV4-11 [3]): inactive
IC50 (Histone deacetylase 4): > 50 µM
inhibition [4]: inactive
Activity (PC-3): inactive
inhibition [5]: Active
IC50 [6]: 0.00141 µM
IC50 [7]: 50 to 100 µM
Activity (MV4-11 [8]): Active
Activity (MV4-11 [9]): Active
Activity (MV4-11 [10]): Active
inhibition [11]: inactive
